{"source": "paper PMC3325786", "about": "(Cancer Research, 2011)", "key": {"Taspase1 [1]": {"target": "T1, Taspase1 (Homo sapiens, UniProt Q9H6P5)", "T1 sequence (Q9H6P5 1-233 limits assumed)": "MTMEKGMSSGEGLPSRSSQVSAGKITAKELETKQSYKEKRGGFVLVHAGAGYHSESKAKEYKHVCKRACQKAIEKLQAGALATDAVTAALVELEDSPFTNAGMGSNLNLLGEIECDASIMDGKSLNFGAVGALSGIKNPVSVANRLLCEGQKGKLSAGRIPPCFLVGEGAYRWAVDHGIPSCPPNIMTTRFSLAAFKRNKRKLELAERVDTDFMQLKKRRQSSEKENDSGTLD", "T1 sequence (Q9H6P5 234-420 limits assumed)": "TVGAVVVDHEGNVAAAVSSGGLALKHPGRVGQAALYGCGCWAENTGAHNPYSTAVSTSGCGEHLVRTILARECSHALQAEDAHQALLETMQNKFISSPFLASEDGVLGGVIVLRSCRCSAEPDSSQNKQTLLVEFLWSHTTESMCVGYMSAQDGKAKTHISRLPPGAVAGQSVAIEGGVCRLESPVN", "assay": "In vitro cleavage of radiolabeled p75MLL reporter by recombinant Taspase1", "type": "biochemical", "conditions": "for activity against Taspase1 (cleavage of p75MLL): in vitro cleavage assay"}, "Caspase8": {"target": "Caspase8 (Homo sapiens, UniProt Q14790)", "sequence (Q14790 217-374 limits assumed, species assumed)": "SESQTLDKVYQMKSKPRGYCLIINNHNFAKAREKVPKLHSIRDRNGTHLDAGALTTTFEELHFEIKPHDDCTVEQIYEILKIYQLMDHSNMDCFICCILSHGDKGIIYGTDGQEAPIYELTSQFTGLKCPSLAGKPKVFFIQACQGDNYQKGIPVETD", "sequence (Q14790 385-479 limits assumed, species assumed)": "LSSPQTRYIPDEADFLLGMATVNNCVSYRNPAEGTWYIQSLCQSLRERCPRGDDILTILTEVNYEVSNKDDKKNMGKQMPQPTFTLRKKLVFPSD", "assay": "Caspase8-p22Bid in vitro cleavage assay", "type": "biochemical", "conditions": "1 mM compound, 250 ng rCaspase8"}, "Taspase1 [2]": {"target": "T1, Taspase1", "assay": "FRET-based Taspase1 cleavage assay with FRPR reporter", "type": "biochemical"}, "[3]": {"target": "T2, Taspase1 precursor (p50T1α-β) (Homo sapiens, UniProt Q9H6P5)", "T2 sequence (Q9H6P5 1-420)": "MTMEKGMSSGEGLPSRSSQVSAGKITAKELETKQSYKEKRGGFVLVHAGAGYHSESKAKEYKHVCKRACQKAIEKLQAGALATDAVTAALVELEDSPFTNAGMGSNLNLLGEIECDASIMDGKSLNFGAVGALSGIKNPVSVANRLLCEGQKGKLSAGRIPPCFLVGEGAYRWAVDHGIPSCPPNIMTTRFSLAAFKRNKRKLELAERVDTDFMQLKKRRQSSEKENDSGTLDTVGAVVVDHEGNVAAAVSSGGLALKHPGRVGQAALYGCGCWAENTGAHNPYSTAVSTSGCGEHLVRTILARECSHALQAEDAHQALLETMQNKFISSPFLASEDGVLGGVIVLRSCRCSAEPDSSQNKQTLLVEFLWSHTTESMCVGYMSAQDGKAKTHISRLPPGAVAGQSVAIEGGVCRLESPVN", "assay": "Intramolecular autoproteolysis of radiolabeled Taspase1 precursor p50T1α-β", "type": "biochemical", "conditions": "increasing amounts, 6 hours at 30°C", "outline": "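Radiolabeled 50 kD Taspase1 precursor (p50T1α-β, 0.5 μl) incubated in cleavage buffer at 30°C for 6 hours with indicated concentrations of test compound. Maturation is scored as autoproteolytic conversion to the 28 kD α and 22 kD β subunits.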"}, "[4]": {"system": "Taspase1−/−;Taspase1 MEFs", "assay": "MTT relative cell number in SV40-transformed MEFs", "type": "cell-based, mouse", "conditions": "1uM, 2 days"}, "U251 cells": {"system": "U251 cells", "assay": "Growth inhibition of NCI60 brain tumor cell lines", "type": "cell-based, human", "conditions": "NCI DTP GI50 data confirmed by MTT, 2 days"}, "[5]": {"assay": "In vivo toxicity profile after short term tail vein injections", "design": "species or system mouse"}, "MMTV-neu breast cancers": {"system": "MMTV-neu breast cancers", "assay": "MMTV-neu mouse breast cancer model", "type": "in vivo", "conditions": "every other day, 5 intravenous injections"}, "MMTV-wnt breast cancers": {"system": "MMTV-wnt breast cancers", "assay": "MMTV-wnt mouse breast cancer model", "type": "in vivo", "conditions": "every other day, 5 intravenous injections"}, "U251 xenograft": {"system": "U251 xenograft", "assay": "U251 brain tumor xenograft, bioluminescent imaging", "type": "in vivo, mouse", "conditions": "treated on days 0, 2 and 4; compared to vehicle", "outline": "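U251 cells stably expressing firefly luciferase were implanted subcutaneously into the flanks of male NOD-scid IL2Rγ−/− mice aged 6–8 weeks on day −1. Test compound was given at indicated doses on days 0, 2 and 4. Tumor mass was followed by bioluminescence imaging, normalized to 1 at day 0. Mean ± SD of 4 tumors per arm.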"}, "autotaxin": {"system": "autotaxin", "conditions": "cited from earlier work"}, "[6]": {"conditions": "short term tail vein injections"}}, "note": "DNP = 2,4-dinitrophenyl quencher group; MCA = fluorogenic coumarin group", "data": [{"molecule": "O=C(O)Cc1ccc(Oc2ccc(CC(=O)O)cc2)cc1", "note": "[NSC74084]", "values": [{"measurement": "activity against Taspase1 (cleavage of p75MLL)", "setting": "Taspase1 [1]", "value": "no demonstrable activity"}]}, {"molecule": "O=[As](O)(O)O", "note": "[arsenic acid, reference compound]", "values": [{"measurement": "inhibition of Taspase1 by free arsenic acid", "setting": "Taspase1 [1]; up to 1 mM, 5 ng rTaspase1, 30 min preincubation", "value": "no detectable inhibition"}]}, {"molecule": "O=[As](O)(O)c1ccc(Cc2ccc([As](=O)(O)O)cc2)cc1", "note": "[NSC48300, [4-[(4-arsonophenyl)methyl]phenyl] arsonic acid]", "values": [{"measurement": "IC50", "setting": "Taspase1 [1]", "value": "~7.5", "unit": "µM"}, {"measurement": "reversible or irreversible inhibition (extended pre-incubation)", "setting": "Taspase1 [1]; 5 μM, pre-incubation for extended periods of time", "value": "reversible"}, {"measurement": "specificity: Caspase8-mediated cleavage of p22Bid", "setting": "Caspase8", "value": "specifically targeted Taspase1"}, {"measurement": "mode of inhibition", "setting": "Taspase1 [2]; non-linear regression of reaction curves", "value": "non-competitive"}, {"measurement": "impact on Taspase1 autoproteolysis", "setting": "[3]", "value": "no impact"}, {"measurement": "sensitivity compared to parental Taspase1−/− cell line", "setting": "[4]", "value": "increased sensitivity"}, {"measurement": "sensitivity to treatment in vitro among NCI60 brain tumor cell lines", "setting": "U251 cells", "value": "most sensitive"}, {"measurement": "hemoglobin levels", "setting": "[5]; complete blood counts", "value": "decrease"}, {"measurement": "white blood cell counts", "setting": "[5]; complete blood counts", "value": "decrease"}, {"measurement": "injection site damage", "setting": "[5]; repetitive tail vein treatment", "value": "fibrotic damages of regional vessels at injection sites"}, {"measurement": "blood chemistry: LDH level", "setting": "[5]; [6]", "value": "significant decrease"}, {"measurement": "blood chemistry: electrolytes and kidney functions", "setting": "[5]; [6]", "value": "certain alterations"}, {"measurement": "histological examination of major organs", "setting": "[5]; [6]", "value": "did not reveal any obvious abnormalities"}, {"measurement": "growth of MMTV-neu breast cancers", "setting": "MMTV-neu breast cancers", "value": "consistently disrupted the growth"}, {"measurement": "growth of MMTV-wnt breast cancers", "setting": "MMTV-wnt breast cancers", "value": "no effects"}, {"measurement": "tumor growth by bioluminescent imaging", "setting": "U251 xenograft", "value": "stasis of tumor growth"}, {"measurement": "lysophospholipase D activity of autotaxin", "setting": "autotaxin", "value": "inhibited"}]}, {"molecule": "Cc1cc(Cc2ccc3c(c2)OCO3)ccc1OCC(=O)O", "note": "[NSC352678]", "values": [{"measurement": "activity against Taspase1 (cleavage of p75MLL)", "setting": "Taspase1 [1]", "value": "no demonstrable activity"}]}, {"molecule": "O=[N+]([O-])c1cccc(NCNc2cccc([N+](=O)[O-])c2)c1", "note": "[NSC47905]", "values": [{"measurement": "activity against Taspase1 (cleavage of p75MLL)", "setting": "Taspase1 [1]", "value": "no demonstrable activity"}]}, {"molecule": "COc1ccc(C(=O)OCc2ccc3c(c2)OCO3)cc1", "note": "[NSC23953]", "values": [{"measurement": "activity against Taspase1 (cleavage of p75MLL)", "setting": "Taspase1 [1]", "value": "no demonstrable activity"}]}, {"molecule": "MCA-KISQLDGVDD-DNP ({MCA}-KISQLDGVDD-{DNP}) [FRPR, reference compound]", "values": [{"measurement": "Km", "setting": "Taspase1 [2]; read-out: apparent KM, substrate of Taspase1", "value": "9.06 ± 2.8", "unit": "µM"}]}, {"molecule": "CC(C)C[C@H](NC(=O)[C@H](Cc1ccccc1)NC(=O)c1cnccn1)B(O)O", "note": "[Bortezomib, reference compound]", "values": [{"measurement": "activity against Taspase1 (cleavage of p75MLL)", "setting": "Taspase1 [1]", "value": "no activity"}]}]}
